Assay results reported in ChEMBL document CHEMBL4364301 (Eur J Med Chem, 2019).

Key:
Format in all cases: functional
VCaP [1] = experiment: Antiproliferative activity against human VCaP cells assessed as T/C value at 3.2 uM incubated for 96 hrs by propidium iodide based 2D monolayer assay
Summary of the method: (§1)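 Cells were kept in RPMI 1640 with 25 mM HEPES, 10% FCS and gentamicin at 37 °C under 5% CO2, and plated at 4,000-20,000 cells/well. After 24 h recovery, compound in medium or medium alone (control wells) was added at 10 half-log concentrations from 0.0032 to 100 µM, in triplicate, with at most 0.3% DMSO. After 96 h, wells were PBS-washed, stained with 7 µg/ml PI and 0.1% Triton X-100, and fluorescence read at 530/620 nm. IC50 came from a 4-parameter fit, geometric mean.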

LNCaP [2] = experiment: Antiproliferative activity against human LNCAP cells assessed as T/C value at 3.2 x 10^-2 uM incubated for 96 hrs by propidium iodide based 2D monolayer assay; summary of the method: as §1
DU-145 [3] = experiment: Antiproliferative activity against human DU145 cells assessed as T/C value at 3.2 uM incubated for 96 hrs by propidium iodide based 2D monolayer assay; summary of the method: as §1
LNCaP [4] = experiment: Antiproliferative activity against human LNCAP cells assessed as T/C value at 1 uM incubated for 96 hrs by propidium iodide based 2D monolayer assay; summary of the method: as §1
LNCaP [5] = experiment: Antiproliferative activity against human LNCAP cells assessed as T/C value at 3.2 uM incubated for 96 hrs by propidium iodide based 2D monolayer assay; summary of the method: as §1
CWR22R [6] = experiment: Antiproliferative activity against human 22Rv1 cells assessed as T/C value at 1 x 10^-2 uM incubated for 96 hrs by propidium iodide based 2D monolayer assay; summary of the method: as §1
DU-145 [7] = experiment: Antiproliferative activity against human DU145 cells assessed as T/C value at 1 x 10^-1 uM incubated for 96 hrs by propidium iodide based 2D monolayer assay
Summary of the method: as §1, with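 “After” for “Cells were kept in RPMI 1640 with 25 mM HEPES, 10% FCS and gentamicin at 37 °C under 5% CO2, and plated at 4,000-20,000 cells/well. After”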

DU-145 [8] = experiment: Antiproliferative activity against human DU145 cells assessed as reduction in cell growth incubated for 96 hrs by propidium iodide based 2D monolayer assay; details: DU-145, 96 h
Summary of the method: as §1, with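 “After” for “Cells were kept in RPMI 1640 with 25 mM HEPES, 10% FCS and gentamicin at 37 °C under 5% CO2, and plated at 4,000-20,000 cells/well. After”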

CWR22R [9] = experiment: Antiproliferative activity against human 22Rv1 cells assessed as T/C value at 1 x 10^1 uM incubated for 96 hrs by propidium iodide based 2D monolayer assay; summary of the method: as §1
CWR22R [10] = experiment: Antiproliferative activity against human 22Rv1 cells assessed as T/C value at 3.2 uM incubated for 96 hrs by propidium iodide based 2D monolayer assay; summary of the method: as §1
CWR22R [11] = experiment: Antiproliferative activity against human 22Rv1 cells assessed as T/C value at 1 x 10^2 uM incubated for 96 hrs by propidium iodide based 2D monolayer assay; summary of the method: as §1
VCaP [12] = experiment: Antiproliferative activity against human VCaP cells assessed as T/C value at 1 x 10^2 uM incubated for 96 hrs by propidium iodide based 2D monolayer assay; summary of the method: as §1
DU-145 [13] = experiment: Antiproliferative activity against human DU145 cells assessed as T/C value at 1 uM incubated for 96 hrs by propidium iodide based 2D monolayer assay
Summary of the method: as §1, with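 “After” for “Cells were kept in RPMI 1640 with 25 mM HEPES, 10% FCS and gentamicin at 37 °C under 5% CO2, and plated at 4,000-20,000 cells/well. After”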

LNCaP [14] = experiment: Antiproliferative activity against human LNCAP cells assessed as T/C value at 1 x 10^1 uM incubated for 96 hrs by propidium iodide based 2D monolayer assay; summary of the method: as §1
LNCaP [15] = experiment: Antiproliferative activity against human LNCAP cells assessed as T/C value at 3.2 x 10^-1 uM incubated for 96 hrs by propidium iodide based 2D monolayer assay; summary of the method: as §1
DU-145 [16] = experiment: Antiproliferative activity against human DU145 cells assessed as T/C value at 1 x 10^1 uM incubated for 96 hrs by propidium iodide based 2D monolayer assay
Summary of the method: as §1, with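 “After” for “Cells were kept in RPMI 1640 with 25 mM HEPES, 10% FCS and gentamicin at 37 °C under 5% CO2, and plated at 4,000-20,000 cells/well. After”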

LNCaP [17] = experiment: Antiproliferative activity against human LNCAP cells assessed as T/C value at 1 x 10^-2 uM incubated for 96 hrs by propidium iodide based 2D monolayer assay; summary of the method: as §1
VCaP [18] = experiment: Antiproliferative activity against human VCaP cells assessed as T/C value at 3.2 x 10^-1 uM incubated for 96 hrs by propidium iodide based 2D monolayer assay
Summary of the method: (§2)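 VCaP cells in RPMI 1640 with 10% FCS at 37 °C, 5% CO2, seeded 4,000–20,000 cells/well and left 24 h before dosing. Compounds from DMSO stocks were diluted in half-log steps in medium, 10 concentrations 0.0032–100 μM, triplicate wells, max 0.3% DMSO. After 96 h, cells were washed, stained with 7 μg/ml propidium iodide plus 0.1% Triton X-100 for 1–2 h at room temperature, and fluorescence read at ex 530/em 620 nm.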

CWR22R [19] = experiment: Antiproliferative activity against human 22Rv1 cells assessed as T/C value at 1 uM incubated for 96 hrs by propidium iodide based 2D monolayer assay; summary of the method: as §1
CWR22R [20] = experiment: Antiproliferative activity against human 22Rv1 cells assessed as T/C value at 3.2 x 10^-3 uM incubated for 96 hrs by propidium iodide based 2D monolayer assay; summary of the method: as §1
DU-145 [21] = experiment: Antiproliferative activity against human DU145 cells assessed as T/C value at 3.2 x 10^-1 uM incubated for 96 hrs by propidium iodide based 2D monolayer assay
Summary of the method: as §1, with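 “After” for “Cells were kept in RPMI 1640 with 25 mM HEPES, 10% FCS and gentamicin at 37 °C under 5% CO2, and plated at 4,000-20,000 cells/well. After”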

DU-145 [22] = experiment: Antiproliferative activity against human DU145 cells assessed as T/C value at 3.2 x 10^-3 uM incubated for 96 hrs by propidium iodide based 2D monolayer assay
Summary of the method: as §1, with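 “After” for “Cells were kept in RPMI 1640 with 25 mM HEPES, 10% FCS and gentamicin at 37 °C under 5% CO2, and plated at 4,000-20,000 cells/well. After”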

VCaP [23] = experiment: Antiproliferative activity against human VCaP cells assessed as T/C value at 1 uM incubated for 96 hrs by propidium iodide based 2D monolayer assay; summary of the method: as §1
VCaP [24] = experiment: Antiproliferative activity against human VCaP cells assessed as reduction in cell growth incubated for 96 hrs by propidium iodide based 2D monolayer assay; summary of the method: as §2
LNCaP [25] = experiment: Antiproliferative activity against human LNCAP cells assessed as reduction in cell growth incubated for 96 hrs by propidium iodide based 2D monolayer assay
Summary of the method: as §1, with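 “After” for “Cells were kept in RPMI 1640 with 25 mM HEPES, 10% FCS and gentamicin at 37 °C under 5% CO2, and plated at 4,000-20,000 cells/well. After”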

CWR22R [26] = experiment: Antiproliferative activity against human 22Rv1 cells assessed as T/C value at 3.2 x 10^-1 uM incubated for 96 hrs by propidium iodide based 2D monolayer assay; summary of the method: as §1
DU-145 [27] = experiment: Antiproliferative activity against human DU145 cells assessed as T/C value at 3.2 x 10^-2 uM incubated for 96 hrs by propidium iodide based 2D monolayer assay
Summary of the method: as §1, with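 “After” for “Cells were kept in RPMI 1640 with 25 mM HEPES, 10% FCS and gentamicin at 37 °C under 5% CO2, and plated at 4,000-20,000 cells/well. After”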

VCaP [28] = experiment: Antiproliferative activity against human VCaP cells assessed as T/C value at 1 x 10^-1 uM incubated for 96 hrs by propidium iodide based 2D monolayer assay; summary of the method: as §1
CWR22R [29] = experiment: Antiproliferative activity against human 22Rv1 cells assessed as T/C value at 1 x 10^-1 uM incubated for 96 hrs by propidium iodide based 2D monolayer assay; summary of the method: as §1
VCaP [30] = experiment: Antiproliferative activity against human VCaP cells assessed as T/C value at 1 x 10^-2 uM incubated for 96 hrs by propidium iodide based 2D monolayer assay; summary of the method: as §1
DU-145 [31] = experiment: Antiproliferative activity against human DU145 cells assessed as T/C value at 1 x 10^2 uM incubated for 96 hrs by propidium iodide based 2D monolayer assay; summary of the method: as §1
VCaP [32] = experiment: Antiproliferative activity against human VCaP cells assessed as T/C value at 3.2 x 10^-2 uM incubated for 96 hrs by propidium iodide based 2D monolayer assay; summary of the method: as §2

Row | SMILES | T/C (VCaP [1]) | T/C (LNCaP [2]) | T/C (DU-145 [3]) | T/C (LNCaP [4]) | T/C (LNCaP [5]) | T/C (CWR22R [6]) | T/C (DU-145 [7]) | IC50 (DU-145 [8]) | IC70 (DU-145 [8]) | T/C (CWR22R [9]) | T/C (CWR22R [10]) | T/C (CWR22R [11]) | T/C (VCaP [12]) | T/C (DU-145 [13]) | T/C (LNCaP [14]) | T/C (LNCaP [15]) | T/C (DU-145 [16]) | T/C (LNCaP [17]) | T/C (VCaP [18]) | T/C (CWR22R [19]) | further results
1 | CC1(C)C(=O)N(c2ccc(C#N)cc2C(F)(F)F)C(=S)N1c1cccc(S(F)(F)(F)(F)F)c1 | 64% | 103% | 116% | 79% | 54% | 104% | 103% | 100 µM | > 100 µM | 60% | 93% | 51% | 57% | 112% | 36% | 85% | 96% | 91% | 89% | 97% | T/C (CWR22R [20]): 104%; T/C (DU-145 [21]): 110%; T/C (DU-145 [22]): 102%; T/C (VCaP [23]): 76%; IC50 (VCaP [24]): 100 µM; IC70 (VCaP [24]): > 100 µM; IC50 (LNCaP [25]): 4.1 µM; IC70 (LNCaP [25]): 19.9 µM; T/C (CWR22R [26]): 101%; T/C (DU-145 [27]): 107%; T/C (VCaP [28]): 88%; T/C (CWR22R [29]): 102%; T/C (VCaP [30]): 84%; T/C (DU-145 [31]): 83%; T/C (VCaP [32]): 88%
2 | CC1(C)C(=O)N(c2ccc(C#N)cc2C(F)(F)F)C(=S)N1c1ccc(S(F)(F)(F)(F)F)cc1 | 74% | 78% | 102% | 66% | 51% | 104% | 114% | 12.7 µM | 29.1 µM | 25% | 78% | 12% | 47% | 104% | 12% | 82% | 53% | 76% | 89% | 99% | T/C (CWR22R [20]): 106%; T/C (DU-145 [21]): 115%; T/C (DU-145 [22]): 105%; T/C (VCaP [23]): 85%; IC50 (VCaP [24]): 100 µM; IC70 (VCaP [24]): > 100 µM; IC50 (LNCaP [25]): 3 µM; IC70 (LNCaP [25]): 5.34 µM; T/C (CWR22R [26]): 101%; T/C (DU-145 [27]): 111%; T/C (VCaP [28]): 103%; T/C (CWR22R [29]): 98%; T/C (VCaP [30]): 100%; T/C (DU-145 [31]): 16%; T/C (VCaP [32]): 103%
